Bioassay records as filed in PubChem BioAssay.
TRPN1 ag: zebrafish TRPN1 (NompC) channel agonism; HEK293 zebrafish TRPN1-YFP, Fluo-8 calcium fluorescence; 100% = response to 87 µM carbachol; hit rate 0.18% among 220,000; activation, % at 3 µM;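 active means activation above its plate's cutoff, the mean activation of test wells on that plate plus 3 SD, cut at about 19% in these data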;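 further: 0% = DMSO alone and 100% = 87 µM carbachol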
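Assay system: Zebrafish TRPN1-YFP in HEK293 cells | Incubation: Dye loading 1 h at 37 °C, then 30 min room temperature | Measured by: Kinetic Fluo-8 fluorescence, ex 470-495, em 515-575 nm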
V1R ag counter: activates human V1a receptor in oxytocin agonist counter-screen; P37288; CHO-V1R cells, Fluo-8 calcium fluorescence, agonist mode; 0% DMSO, 100% 3 nM vasopressin; activation, % at 3 µM; hit rate 0.25% among 320,000; AID 2797;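 active means activation above the mean activation of all tested compounds plus 3 SD, per screening run, cut at about 20% in these data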;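 further: signal is peak over basal fluorescence ratio across a 100 second FLIPR read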
TRPML3 ag: activates the human TRPML3 channel; HEK293 TRPML3-YFP, Fluo-8 calcium fluorescence; 100% = the carbachol control signal; activation, % at 3 µM; hit rate 0.29% among 220,000; AID 1448;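 active means activation above its plate's cutoff, the mean activation of the plate's test wells plus 3 SD, cut at about 12% in these data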;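 further: 0% = DMSO only wells and 100% = carbachol wells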
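Material: TRPML3-YFP stable HEK293 cells | Dosing: One concentration, 3 µM nominal, 0.3% DMSO | Timing: 125 s total fluorescence read per well | Technique: Fluo-8 calcium dye fluorescence, ex 470-495, em 515-575 nm | Measure: Percent activation from peak-to-basal fluorescence ratio, scaled between DMSO and carbachol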
OXTR ag: human OXTR agonism; AID 2435; activation, % at 3 µM; CHO-OTR cells, Fluo-8 calcium fluorescence; normalized: DMSO 0%, oxytocin 100%; P30559; hit rate 0.32% among 320,000;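 active means activation above the mean of all tested compounds plus 3 SD, cutoff set per screening run, cut at about 20% in these data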;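 further: peak over basal fluorescence ratio from a 100 s FLIPR kinetic read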
Target sequence (P30559 whole entry, looked up): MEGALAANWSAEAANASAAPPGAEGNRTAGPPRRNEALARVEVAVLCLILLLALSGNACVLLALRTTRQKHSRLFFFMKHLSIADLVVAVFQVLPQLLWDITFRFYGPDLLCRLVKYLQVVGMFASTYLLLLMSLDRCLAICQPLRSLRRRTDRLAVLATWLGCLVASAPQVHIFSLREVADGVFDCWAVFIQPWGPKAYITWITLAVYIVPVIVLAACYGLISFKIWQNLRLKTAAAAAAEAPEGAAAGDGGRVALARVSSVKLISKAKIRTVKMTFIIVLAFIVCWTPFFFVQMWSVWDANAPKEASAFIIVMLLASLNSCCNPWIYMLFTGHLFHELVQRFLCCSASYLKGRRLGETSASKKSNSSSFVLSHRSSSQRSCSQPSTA
OXTR potentiate: human OXTR potentiation | P30559 | CHO-OTR cells, Fluo-8 calcium fluorescence, potentiator mode; 0% = oxytocin EC15, 100% = EC100 | activation, % at 3 µM | hit rate 0.061% among 320,000;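 active means activation above that plate's cutoff, the mean activation of tested compounds plus 3 SD, cut at about 6.6% in these data, passing the limit was not always enough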;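 further: 100% uses oxytocin at 75 nM as the full agonist control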
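Dosing: Single dose, 3.0 µM nominal final compound concentration | Material: Human OTR in CHO cells | Technique: Kinetic Fluo-8 calcium fluorescence | Benchmarks: EC15 oxytocin alone as 0%, 75 nM oxytocin as 100% | Probe or stimulus: Oxytocin at about EC15, sub-maximal agonist stimulus | Incubation: Compound 6 min at room temperature before oxytocin, 100 s read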
* = called active by the depositor; x = no result given. The list is not random: actives were taken first. Their share in the collection is about 0.59%.

SMILES | TRPN1 ag | V1R ag counter | TRPML3 ag | OXTR ag | OXTR potentiate
Cc1ccc(CNC(=O)Cn2nnc(C(=O)Nc3cccc(C)c3C)c2N)cc1 | x | 2 | x | 2 | -6
OC(CNCCc1ccccc1)COc1ccc(OCC(O)CNCCc2ccccc2)cc1 (centres undefined) | 1 | 1 | 1 | 2 | -11
CN(C)c1ccc(/C=C/C(=O)c2cccc(Br)c2)cc1 | 163* | 155* | 92* | 94* | -10
CCOc1ccc(NS(=O)(=O)c2ccc(C(=O)NCC(c3ccco3)N3CCCC3)cc2)cc1 (centres undefined) | x | 23* | x | 35* | -12
NC(=O)Nc1ccc(Oc2ncc(C(F)(F)F)cc2Cl)cc1 | 0 | 13 | 1 | 0 | -11
COc1ccc2c(n1)Sc1nc3ccccc3nc1N2 | 57* | 56* | 29* | 86* | -21
O=C(O)c1ccccc1-c1ccc(/C=C/c2cc(C(F)(F)F)[nH]c(=O)n2)o1 | 81* | x | 28* | x | x
COc1ccc(CC(=O)NC(=S)Nc2cccc(C)c2)cc1 | x | 27* | x | 26* | -20
CCOC(=O)N1CCN(C(=O)C2CC(=O)N(c3ccc(C)cc3)C2)CC1 (centres undefined) | x | -1 | x | -2 | 6
CC(C)c1ccc(NC(=O)CN2C(=O)NC3(CCCCCCC3)C2=O)cc1 | x | 0 | x | -2 | 1
C#CCOCCOCCOCCNc1nc(N2CCN(C(=O)CCCCCCCCCCNC(=O)[C@H]([C@@H](C)CC)n3cc(CCCCCN)nn3)CC2)nc(N2CCN(C(=O)CCCCCCCCCCNC(=O)[C@H](CO)n3cc(CCCCCN)nn3)CC2)n1 | x | 46* | x | 22* | -18
CCN(CC)CC(=O)NC12CC3CC(CC(C3)C1)C2 | 0 | 0 | 0 | 1 | -1
O=[N+]([O-])c1cccc(C2NCC(c3ccccc3Cl)c3c2[nH]c2ccccc32)c1 (centres undefined) | 2 | 345* | 1 | 243* | -22
Cc1ccc(S(=O)(=O)Nc2ccccc2N2CCCCC2)cc1 | x | -1 | x | -2 | -6
CC(=O)NCCc1ccc(C(=O)COC(=O)c2cc(C)oc2C)cc1 | x | 0 | x | 1 | -7
CCCCNc1cc(C)nc(NCc2ccccc2)n1 | 6 | 27* | 3 | 30* | -34
CCSc1nsc(NC(=O)Nc2ccccc2F)n1 | x | 10 | x | 6 | -17
O=C1c2ccccc2-c2onc3ccc(NCc4ccco4)c1c23 | 2 | 35* | 2 | 58* | -31
COc1ccc(N=Nc2nc3ccc(Br)cc3n2C)cc1 | 39* | 13 | 30* | 6 | -12
O=C(C1CCN(S(=O)(=O)c2cccs2)CC1)N1CCCC(C(F)(F)F)C1 (centres undefined) | x | 1 | x | 0 | -10
N#C/C(=C\c1coc2ccccc2c1=O)C(N)=S | 0 | 0 | 1 | 0 | -7
CC(c1ccccc1C(O)(c1ccccc1)c1ccccc1)N(C)C (centres undefined) | 22* | 48* | 15* | 43* | -21
CC(C)(C)c1cc(O)c(C(C)(C)C)cc1O | x | 48* | x | 71* | -26
Cn1cc(-c2ccccc2C(N)=O)c(=O)c2cc(Cl)ccc21 | 0 | 1 | 0 | 1 | 2
O=C(Nc1cc(S(=O)(=O)N2CCCCC2)ccc1Cl)c1ccccc1NS(=O)(=O)c1ccc(F)cc1 | 19* | 7 | 13* | 10 | -10
SMILES | TRPN1 ag | V1R ag counter | TRPML3 ag | OXTR ag | OXTR potentiate
COc1cccc2c1C(=O)c1c(O)c3c(c(O)c1C2=O)C[C@@](O)(C(C)=O)C[C@@H]3O[C@H]1C[C@H](N)[C@H](O)[C@H](C)O1 | 13 | x | 8 | x | x
Nc1c(C(=O)c2ccccc2)sc2nsc(SCCN3CCOCC3)c12 | 8 | 49* | 4 | 49* | -22
CCCN1C(=O)/C(=C/c2c(N3CCNC(=O)C3CC(=O)OCC)nc3c(C)cccn3c2=O)SC1=S (centres undefined) | 28* | 11 | 12* | 11 | -10
COc1ccc(Cl)cc1N(CC(=O)N1CCCC1)S(=O)(=O)c1ccc(C)cc1 | x | 0 | x | 1 | -6
COc1cc([N+](=O)[O-])cc(/C=C2/SC(=S)N(Cc3ccccc3)C2=O)c1O | x | 64* | x | 82* | -25
CNC[C@H]1Oc2ccc(NC(=O)Cc3cn(C)c4ccccc34)cc2CC(=O)N([C@@H](C)CO)C[C@H]1C | x | 0 | x | 0 | -3
CCOc1ccc(S(=O)(=O)N2CCCCC2)c2ccccc12 | -1 | 0 | 62* | 0 | -13
COc1ccc(NC(=O)/C(C#N)=C\c2ccc(N3CCOCC3)o2)cc1 | 49* | 117* | 40* | 70* | -36
CCCCCCCCCCOC(=O)C[N+](C)(C)C/C=C(/C)Cl | -2 | 3 | -1 | 0 | -2
CC(C)(C)NCC(O)COc1c(F)cc(Br)cc1F (centres undefined) | 0 | 1 | 1 | 3 | 1
Cc1ccc(Cn2c(=N)n(CC(O)COc3ccccc3)c3ccccc32)cc1 (centres undefined) | 2 | 28* | 0 | 28* | -12
Cc1ccc(NCc2nnc(SCC(=O)c3ccc4c(c3)OCCO4)o2)c(C)c1 | 1 | 1 | 0 | 3 | -2
O=C(Cn1cc([N+](=O)[O-])ccc1=O)NCc1ccc(Cl)cc1Cl | x | 4 | x | 0 | -4
COc1ccc(C2CC3(CC(C)(C)NC(SC)=N3)Oc3cc(O)cc(C)c32)cc1 (centres undefined) | 1 | 51* | 1 | 39* | -10
N#C/C(=C\c1ccc(N2CCOCC2)o1)C(=O)Nc1ccc(O)cc1 | 10 | 29* | 4 | 20* | -21
Cc1ccccc1N1CCN(C2CCCN(C(=O)c3snnc3C)C2)CC1 (centres undefined) | x | 1 | x | 0 | -6
CCCOc1ccc(C(=O)NNC(=S)NC(C)=O)cc1 | -3 | -2 | -2 | -2 | -8
COc1ccc(NC(=O)C(C)Oc2ccc(/C(C)=N\O)cc2)cc1 (centres undefined) | 10 | 33* | 4 | 40* | -23
Cc1cc(C)n(C(C)CNS(=O)(=O)c2ccc(C)c(C)c2)n1 (centres undefined) | x | 0 | x | 0 | -10
COCCNC(=S)N/N=C/c1ccc(N2CCOCC2)cc1 | 0 | 1 | 1 | 0 | -12
NC(=O)c1ccc(NC(=O)CNC(=O)c2sc3ccccc3c2Cl)cc1 | x | 0 | x | -1 | -4
O=C1NCC(c2ccccc2)C1C(=O)N/N=C\c1ccc(-c2ccc(Cl)c(Cl)c2)o1 (centres undefined) | -1 | 1 | -1 | 0 | -5
Cc1ccc([N+](=O)[O-])cc1NC(=O)Nc1cccc(F)c1 | 24* | x | 11 | x | x
C#CCOCCOCCOCCNc1nc(N2CCN(C(=O)CCCCCCCCCCNC(=O)[C@H](CCCCN)n3cc(CCO)nn3)CC2)nc(N2CCN(C(=O)CCCCCCCCCCNC(=O)[C@H](CCCCN)n3cc(C[C@@H](C)CC)nn3)CC2)n1 | x | 25* | x | 6 | -13
COc1ccc2c(c1)CC(N1CCN(C)CC1)c1cc(OC)ccc1S2 (centres undefined) | x | 25* | x | 34* | -21
Cc1onc(-c2ccccc2)c1C(=O)NC(=S)NNC(=O)c1ccccc1O | 81* | 68* | 55* | 65* | -14
